Measles CPE: protection of cells from measles virus. protection (pct of control), % at 4 µM. Measles virus-infected cells, CPE protection, absorbance. hit rate 1.5% among 140,000; in the data active = protection mostly above about 24%, no sharp cut-off; inactive = mostly below about 26%
RAM inhibit: blocks the yeast RAM network | S. cerevisiae dse1pr::URA3 reporter, 5-FOA growth OD615, 2 d; analog-sensitive cbk1-as2 kinase mutant strain | inhibition, % at 50 µM | hit rate 1.8% among 190,000;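 active = inhibition above a set limit, 3 SD over mean compound inhibition, cut at about 8.4% in these data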;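 also: inhibition rescues growth on 5-FOA so higher OD means more RAM inhibition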
Yeast lifespan up: yeast lifespan extension; inhibition of the nicotinamide effect, % at 10 µM; AID 775; S. cerevisiae growth with nicotinamide, OD615; deaD strain in restrictive glucose medium; hit rate 0.68% among 130,000;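 active = inhibition above a set limit, placed 3 SD over the median of all compounds, cut at about 26% in these data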
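Test system: DeaD-strain S. cerevisiae / Buffer or medium: restrictive glucose medium / Also added: nicotinamide 1.5 mM / Doses: one concentration, 10 µM, DMSO 0.25% / Schedule: 48 h at 30 °C / Signal: OD615 measurement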
BB579 growth dn: yeast BB579 growth reduction in restrictive medium. S. cerevisiae BB579 growth, OD615, 48 h. inhibition, % at 10 µM. hit rate 0.51% among 140,000. AID 804;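 active = inhibition above a set limit, 3 SD over the mean compound inhibition, cut at about 44% in these data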
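test system = yeast BB579 (DeaD) | buffer or medium = restrictive CSMM-D medium | doses = single compound dose of 10 µM, 0.25% DMSO final | times = 4 h preincubation and 48 h exposure at 30 °C | technique = culture absorbance at 615 nm | benchmarks = amphotericin B 10 µg/mL, positive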
A number is an active result. An excerpt weighted towards active compounds, which were near 3.8% of everything screened.

How did CN(C(=O)Oc1cccc2cccnc12)c1ccccc1 do in these assays?
Measles CPE: inactive; RAM inhibit: inactive; Yeast lifespan up: inactive; BB579 growth dn: inactive

What do the screens show for `COc1cccc(-n2nc(C(=O)N3CCC4(CC3)OCCO4)c3ccccc3c2=O)c1`?
Measles CPE: inactive; RAM inhibit: inactive; Yeast lifespan up: inactive; BB579 growth dn: inactive

How did COc1cccc(C2CC3C(=O)C=CC2N3Cc2ccccc2)c1 (centres undefined) do in these assays?
Measles CPE: inactive; RAM inhibit: inactive; Yeast lifespan up: 59.5; BB579 growth dn: inactive

What do the screens show for `CCC(C)N1C(=O)/C(=C\c2ccc(N3CCCCCC3)cc2)C(=O)NC1=S` (centres undefined)?
Measles CPE: inactive; RAM inhibit: inactive; Yeast lifespan up: inactive; BB579 growth dn: inactive

How did Cc1ccc(N2C(=O)NC(=O)/C(=C/c3ccc(-c4ccc(C(=O)O)c(Cl)c4)o3)C2=O)cc1 do in these assays?
RAM inhibit: 10.8

Results for CCC(C)N1C(=O)/C(=C\c2cc3c4c(c2)CCCN4CCC3)C(=O)NC1=S (centres undefined) ?
Measles CPE: inactive; RAM inhibit: inactive; Yeast lifespan up: 30.3; BB579 growth dn: inactive

How did O=C1NC(=O)C(CCc2ccncc2)(Cc2ccc([N+](=O)[O-])cc2)C(=O)N1 do in these assays?
Measles CPE: inactive; RAM inhibit: inactive; Yeast lifespan up: inactive; BB579 growth dn: inactive

What do the screens show for `CC[N+](C)(CC)CCCOC(=O)C(O)(c1ccccc1)C1CCCCC1` (centres undefined)?
Measles CPE: 32.4; RAM inhibit: inactive; BB579 growth dn: inactive

Results for CCCCn1c(O)c(/C=C/C=Nc2ccccc2)c(=O)[nH]c1=O ?
Measles CPE: inactive; RAM inhibit: inactive; Yeast lifespan up: inactive; BB579 growth dn: inactive

How did C=CCN1C(=O)/C(=C/c2ccc3c(c2)CCCN3CCC)C(=O)NC1=S do in these assays?
Measles CPE: inactive; RAM inhibit: inactive; Yeast lifespan up: inactive; BB579 growth dn: inactive

Results for CCOC(=O)c1ccc(N=Cc2c(O)n(-c3ccc(OC)cc3)c(=S)[nH]c2=O)cc1 ?
RAM inhibit: inactive

How did CCC(CC)NC1CCCCC1OC (centres undefined) do in these assays?
Measles CPE: 26.4; RAM inhibit: inactive; Yeast lifespan up: inactive; BB579 growth dn: inactive

How did CCP(=S)(CC)c1ccc(N(C)C)cc1 do in these assays?
RAM inhibit: inactive

How did COc1ccccc1OCCCn1cc(C(=O)c2ccco2)c2ccccc21 do in these assays?
Measles CPE: inactive; RAM inhibit: 10.3; Yeast lifespan up: inactive; BB579 growth dn: inactive

What do the screens show for `Cc1ccc(N2C(=O)NC(=O)/C(=C\c3ccoc3)C2=O)cc1`?
RAM inhibit: inactive

What do the screens show for `O=C(c1ccco1)c1cn(Cc2ccc(Cl)cc2)c2ccccc12`?
Measles CPE: inactive; RAM inhibit: 11.1; Yeast lifespan up: inactive; BB579 growth dn: inactive

How did CCOc1ccccc1OCC(=O)Nc1ccc(Cl)cc1C(=O)c1ccccc1 do in these assays?
Measles CPE: inactive; RAM inhibit: 9.6; Yeast lifespan up: inactive; BB579 growth dn: inactive

What do the screens show for `CN1/C(=C\C=Nc2ccccc2)C(C)(C)c2ccccc21`?
Measles CPE: inactive; RAM inhibit: inactive; Yeast lifespan up: inactive; BB579 growth dn: inactive

Results for COc1ccccc1OCC(=O)Nc1ccc(Cl)cc1C(=O)c1ccccc1 ?
Measles CPE: inactive; RAM inhibit: inactive; Yeast lifespan up: inactive; BB579 growth dn: inactive

Results for COc1cc(OC)cc(-n2nc(C(=O)N3CCC4(CC3)OCCO4)c3ccccc3c2=O)c1 ?
Measles CPE: 51.9; RAM inhibit: inactive; Yeast lifespan up: inactive; BB579 growth dn: inactive

Results for CN(C(=O)Oc1ccc(Cl)c2cccnc12)c1ccccc1 ?
Measles CPE: 30.9; RAM inhibit: inactive; Yeast lifespan up: inactive; BB579 growth dn: inactive

How did C#CCNc1ccncc1S(=O)(=O)NC(=O)NC(C)C do in these assays?
Measles CPE: inactive; RAM inhibit: inactive; BB579 growth dn: inactive

Results for O=C(Oc1c(Cl)cc(Cl)c2ccccc12)N1CCCCC1 ?
Measles CPE: inactive; RAM inhibit: 10.3; Yeast lifespan up: inactive; BB579 growth dn: inactive

Results for Cc1ccc(N2C(=O)NC(=O)/C(=C\C=C\c3ccco3)C2=O)cc1C ?
Measles CPE: inactive; RAM inhibit: inactive; Yeast lifespan up: 29.0; BB579 growth dn: inactive

How did COc1ccc(NC2=NC(C)(C)CS2)cc1 do in these assays?
RAM inhibit: inactive

Results for O=C(Cn1cc(C(=O)c2ccccc2)c2ccccc21)NCc1ccco1 ?
Measles CPE: inactive; RAM inhibit: inactive; Yeast lifespan up: inactive; BB579 growth dn: inactive

What do the screens show for `CCC(=O)c1c(O)n(C2CCCCCC2)c(=O)[nH]c1=O`?
Measles CPE: inactive; RAM inhibit: inactive; Yeast lifespan up: inactive; BB579 growth dn: 89.5

What do the screens show for `CC(=NCCO)c1c(O)n(C2CCCCC2)c(=O)[nH]c1=O`?
Measles CPE: inactive; RAM inhibit: inactive; Yeast lifespan up: inactive; BB579 growth dn: inactive

How did CC12CN3CC(C)(CN(C1)C3c1cccs1)C2=O (centres undefined) do in these assays?
RAM inhibit: inactive

Results for CN1CSC(=S)N(C)C1 ?
Measles CPE: inactive; RAM inhibit: inactive; Yeast lifespan up: inactive; BB579 growth dn: 85.5

What do the screens show for `O=C(Nc1ccccc1)c1cccn(Cc2ccccc2)c1=O`?
RAM inhibit: 9.2

Results for CCN1CCN(c2nc3c(c(=O)[nH]2)CCCC3)CC1 ?
Measles CPE: inactive; RAM inhibit: inactive; Yeast lifespan up: inactive; BB579 growth dn: inactive

Results for CCN(CC)CCOC(=O)c1ccc(N=Cc2c(O)[nH]c(=O)[nH]c2=O)cc1 ?
Measles CPE: 60.1; RAM inhibit: inactive; Yeast lifespan up: inactive; BB579 growth dn: inactive

Results for COC1CCCCC1NCCc1ccccc1 (centres undefined) ?
RAM inhibit: inactive

How did OCCOCC#CCN1CCOCC1 do in these assays?
Measles CPE: inactive; RAM inhibit: inactive; Yeast lifespan up: inactive; BB579 growth dn: inactive

Results for C/C(=N\N1CCCCC1c1cccnc1)c1c(O)n(C2CCCCC2)c(=S)[nH]c1=O (centres undefined) ?
Measles CPE: inactive; RAM inhibit: inactive; Yeast lifespan up: inactive; BB579 growth dn: inactive

How did O=C1NC(=S)N(C2CC2)C(=O)/C1=C/c1ccc2c(c1)CCN2CCCCl do in these assays?
Measles CPE: inactive; RAM inhibit: inactive; Yeast lifespan up: 27.4; BB579 growth dn: inactive

How did CN1CC=C2C(C#N)=C(N)C(C#N)(C#N)C(c3ccncc3)C2C1 (centres undefined) do in these assays?
Measles CPE: 44.8; RAM inhibit: inactive; Yeast lifespan up: inactive; BB579 growth dn: inactive

How did O=C(Nc1ccc(OC(=O)N2CCCCC2)cc1)N1CCOCC1 do in these assays?
RAM inhibit: inactive

What do the screens show for `O=C(COc1ccccc1)N1CCN(C2CC3CCC2C3)CC1` (centres undefined)?
Measles CPE: inactive; RAM inhibit: inactive; BB579 growth dn: inactive

What do the screens show for `C=Cn1ccnc1P(=S)(c1nccn1C=C)C1CCCCC1`?
Measles CPE: inactive; RAM inhibit: inactive; Yeast lifespan up: inactive; BB579 growth dn: inactive

What do the screens show for `CCCC(C)C1(CC)C(=O)NC(=O)N=C1N` (centres undefined)?
Measles CPE: inactive; RAM inhibit: inactive; Yeast lifespan up: inactive; BB579 growth dn: inactive

Screening data (PubChem BioAssay)
